Assay results published in ChEMBL document CHEMBL4715721, “Synthesis and optimization of novel allylated mono-carbonyl analogs of curcumin (MACs) act as potent anti-inflammatory agents against LPS-induced acute lung injury (ALI) in rats” (Eur J Med Chem, 2016).
Converted amounts (≈) assume the structure as drawn.

Columns and labels:
[1] = Cytotoxicity against human HL7702 cells assessed as cell survival rate at 10 uM incubated for 24 hrs by MTT assay; format: cell-based; settings: HL7702 (L02) cells, read-out: Activity
How it was run: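 HL-7702 human normal hepatic cells exposed to 10 μM compound for 24 h; viability measured by MTT assay and given as survival rate, mean ± SD of three experiments.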

[2] = test system: RAW264.7; experiment: (§1) Cytotoxicity against mouse RAW264.7 cells assessed as cell survival rate at 10 uM; format: cell-based; settings: raw264.7, 10 µM
[3] = test system: RAW264.7; experiment: Antiinflammatory activity in mouse RAW264.7 cells assessed as decrease in LPS-induced IL-6 secretion at 10 microM incubated for 30 mins followed by LPS stimulation and measured after 24 hrs by ELISA relative to control; format: functional; settings: RAW264.7, 24.5 h, time 1470 min
How it was run: (§2)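 RAW264.7 cells in DMEM with 10% FBS at 37 °C, 5% CO₂; pretreated with 10 μM for 30 min, then LPS 0.5 μg/mL for 24 h. Medium TNF-α and IL-6 measured by ELISA and normalized to total protein of viable cells; percent inhibition, mean ± SD of three experiments.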

[4] = test system: RAW264.7; experiment: Antiinflammatory activity in mouse RAW264.7 cells assessed as decrease in LPS-induced TNF-alpha secretion at 10 microM incubated for 30 mins followed by LPS stimulation and measured after 24 hrs by ELISA relative to control; format: functional; settings: RAW264.7, 24.5 h, time 1470 min; how it was run: as §2
[5] = Chemical stability of compound in PBS buffer containing 5% DMSO at pH 7.4 measured every 5 mins for 25 mins by UV-Vis absorption spectral analysis; format: physicochemical; settings: pH 7.4, 25 min
How it was run: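 Compound diluted from 1 mM stock in phosphate buffer pH 7.4 containing 5% DMSO; UV-visible spectra recorded from 250 to 600 nm at 25 °C in a 1 cm quartz cuvette, every 5 min for 25 min.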

[6] = test system: RAW264.7; experiment: Antiinflammatory activity in mouse RAW264.7 cells assessed as decrease in LPS-induced TNF-alpha secretion incubated for 30 mins followed by LPS stimulation and measured after 24 hrs by ELISA; format: functional, cell-based; settings: dose 1-10 µM, time 1470.0 min
How it was run: (§3)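 RAW264.7 cells seeded at 4.0×10^5/plate overnight; pretreated at 1, 2.5, 5 or 10 μM for 30 min, then with or without LPS 0.5 μg/mL for 24 h. Medium IL-6 and TNF-α measured by ELISA and normalized to total protein; percent of LPS control, mean ± SEM of three independent experiments.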

[7] = test system: RAW264.7; experiment: Antiinflammatory activity in mouse RAW264.7 cells assessed as decrease in LPS-induced IL-6 secretion incubated for 30 mins followed by LPS stimulation and measured after 24 hrs by ELISA; format: functional, cell-based; settings: dose 1-10 µM, time 1470.0 min; how it was run: as §3
[8] = Octanol-water partition coefficient, logP of compound; format: physicochemical
[9] = Aqueous kinetic solubility of compound at pH 7.4; format: physicochemical; settings: read-out: Kinetic_solubility
[10] = as §1; format: cell-based; settings: RAW264.7 cells, read-out: Activity

C=CCc1cc(/C=C2\CN(C3CC3)C/C(=C\c3ccc(O)c(CC=C)c3)C2=O)ccc1O
viability at 24 h, 10 µM [1]: 76.2% | Activity [2]: Non-Toxic | inhibition at 10 µM [3]: 77.5% | inhibition at 10 µM [4]: 39.5% | Stabilty [5]: Stable | inhibition [6]: Dose-dependent effect | inhibition [7]: Dose-dependent effect

C=CCc1cc(/C=C2\CN(C3CC3)C/C(=C\c3ccc(N(CC)CC)cc3)C2=O)ccc1O
viability at 24 h, 10 µM [1]: 94% | logP [8]: 4.08 | inhibition at 10 µM [3]: 71.9% | inhibition at 10 µM [4]: 32.1%

C=CCc1cc(/C=C2\CN(C3CC3)C/C(=C\c3ccc(N4CCOCC4)cc3)C2=O)ccc1O
viability at 24 h, 10 µM [1]: 94.3% | solubility kinetic [9]: 19.4 mg/mL (≈ 42.5 mM) | logP [8]: 3.21 | inhibition at 10 µM [3]: 59.8% | inhibition at 10 µM [4]: 8.19%

C=CCc1cc(/C=C2\CN(S(=O)(=O)c3ccccc3)C/C(=C\c3ccc(O)c(CC=C)c3)C2=O)ccc1O
viability at 24 h, 10 µM [1]: 63.4% | viability at 10 µM [10]: < 70% | inhibition at 10 µM [3]: 24.8%

C=CCc1cc(/C=C2\CN(C(=O)c3ccc(F)cc3)C/C(=C\c3ccc(O)c(CC=C)c3)C2=O)ccc1O
viability at 24 h, 10 µM [1]: 78% | Activity [2]: Non-Toxic | inhibition at 10 µM [3]: 86.8%
